Active and inactive are the calls of the source. The rule behind the calls is not given here.

From ChEMBL document CHEMBL1153567, “Synthesis of novel pyrazole derivatives and evaluation of their antidepressant and anticonvulsant activities” (2009) come the findings set out here.

Experiment [1] concerns Mus musculus. The experiment in a line: Anticonvulsant activity in Swiss-Webster mouse assessed as protection against PTZ-induced clonic seizures at 20 mg/kg, ip administered 1 hr before PTZ.
Experiment [2] has as its system Mus musculus. The experiment in a line: Antidepressant activity in Swiss-Webster mouse assessed as reduction in duration of immobility time at 10 mg/kg, ip by tail suspension behavioral despair test. In kind it is functional. Also noted: scale not given: the % may be the effect or the level left. Particulars: route intraperitoneal. The essentials: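 Tail suspension test in mice (n = 6/group; 22 ± 3 °C, 60 ± 5% humidity, 12 h light cycle, acclimated ≥2 days). Doses given ip in 0.5% w/v CMC at 0.5 mL/100 g; controls received CMC, imipramine 10 mg kg⁻¹ ip as reference. After 1 h, mice hung by tape 1 cm from the tail tip, 80 cm above the floor. Passive, motionless immobility timed over 6 min; mean ± S.E.M. and % change from control.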

In experiment [3] the test system is Mus musculus. The experiment in a line: Anticonvulsant activity in Swiss-Webster mouse assessed as protection against PTZ-induced clonic seizures at 30 mg/kg, ip administered 1 hr before PTZ. It counts as functional, organism-based. Also on record: dose 30 mg/kg. The essentials: (§1)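 Mice (n = 6/group), kept at 22 ± 3 °C, 60 ± 5% humidity, 12 h light/dark cycle, acclimated ≥2 days, free food and water. Agents given ip in 0.5% w/v CMC in water at 0.5 mL/100 g. After 1 h, PTZ 100 mg kg⁻¹ ip (0.5% solution). Observed 30 min; no clonic spasm episode lasting ≥5 s counted as protection. % protection = (control − treated convulsions)/control × 100.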

Experiment [4] deals with Mus musculus. The experiment in a line: Antidepressant activity in Swiss-Webster mouse assessed as reduction in duration of immobility time at 10 mg/kg, ip by tail suspension behavioral despair test relative to imipramine. It counts as functional. Also on record: scale not given: the % may be the effect or the level left. Particulars: route intraperitoneal.
Experiment [5] concerns Mus musculus. The experiment is described as follows: Anticonvulsant activity in Swiss-Webster mouse assessed as protection against PTZ-induced clonic seizures at 20 mg/kg, ip administered 1 hr before PTZ. In kind it is functional. The conditions noted are these: route intraperitoneal. The essentials: as §1

As to `O=C1NC(=O)C(c2ccccc2)(c2ccccc2)N1`, the result in the experiment on Mus musculus [1] was Active.

Turning to `CCOC(=O)c1[nH]n(C(=O)c2cccs2)c(=O)c1C#N`, the results for the Activity in the experiment on Mus musculus [2], in the experiment with Mus musculus [4] and in the experiment on Mus musculus [5] were 18.33%, 66.4% and 78.7%, respectively. Besides, in the experiment with Mus musculus [3], the result was Active.

Turning to `N#CC1=C(N)N(C(=O)c2cccs2)NC1(C#N)C#N`, the results for the Activity in the experiment on Mus musculus [2] and with Mus musculus [5] were 10.6% and 56.8%, respectively.

Consider `O=C(NNC(=O)c1cccs1)c1cccs1`, for which the Activity with Mus musculus [2] was determined as 72.22%.

As for `CN(C)CCCN1c2ccccc2CCc2ccccc21` [IMIPRAMINE], in the experiment on Mus musculus [2], the Activity turned out to be 45.75%.

Regarding `O=C(NNC(=O)c1cc2ccccc2[nH]1)c1cc2ccccc2[nH]1`, the Activity with Mus musculus [2] was 17.8%.

As for `O=C(NNC(=O)c1ccccc1)c1ccccc1`, the Activity in the experiment with Mus musculus [2] is on record as 71.96%; with Mus musculus [5], 65.1%.

For the compound `N#CC1=C(N)N(C(=O)c2cc3ccccc3[nH]2)NC1(C#N)C#N`, the Activity with Mus musculus [2] is 17.67%.

Take `CCOC(=O)c1[nH]n(C(=O)c2ccccc2)c(=O)c1C#N`: the Activity turned out to be 24.41% with Mus musculus [2], 71.8% in the experiment with Mus musculus [4] and 74.5% with Mus musculus [5]. Moreover, the result with Mus musculus [3] was Active.

`N#CC1=C(N)N(C(=O)c2ccccc2)NC1(C#N)C#N`: the Activity in the experiment on Mus musculus [2] stood at 9.37%.

As to `CCOC(=O)c1[nH]n(C(=O)c2cc3ccccc3[nH]2)c(=O)c1C#N`, the Activity in the experiment on Mus musculus [2] came out at 30.54%; with Mus musculus [4], 78.1%; with Mus musculus [5], 74%. For the same compound, in the experiment on Mus musculus [3], the result was Active.

As for `CCOC(=O)c1[nH]n(C(=O)c2ccccn2)c(=O)c1C#N`, the Activity is given as 36.99% in the experiment on Mus musculus [2], 86.1% with Mus musculus [4] and 53.7% in the experiment with Mus musculus [5].

As to `O=C(NNC(=O)c1ccccn1)c1ccccn1`, the Activity came out at 32.39% in the experiment on Mus musculus [2] and 80.2% in the experiment with Mus musculus [4].

Turning to `N#CC1=C(N)N(C(=O)c2ccccn2)NC1(C#N)C#N`, the figures for the Activity with Mus musculus [2] and in the experiment with Mus musculus [4] were 38.76% and 88.6%, respectively.
